# Apaf1 inhib = inhibitors of human Apaf-1 apoptosome, primary screen, biochemical, DEVD-Rh110 fluorescence, uHTS. Apoptotic protease-activating factor 1 (Homo sapiens), O14727. reconstituted apoptosome caspase-3 activity. inhibition, % at 20 µM. actives 0.71% (n = 330,000). AID 489030, 2010; active = inhibition of at least 40% at 20 µM;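 note: plate controls were DMSO wells for no effect and DEVD-CHO caspase inhibitor wells for full effect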
#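 Medium: Hepes buffer, pH 7.5 / System: biochemical Apaf-1 apoptosome reconstitution / Measured by: Rh110 fluorescence, excitation 480 nm, emission 540 nm / Times: compound with Apaf-1, dATP, procaspase-3 30 min, then 50 min reaction, room temperature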
# UBC13 inh = UBC13 polyubiquitin chain formation inhibitors, primary screen, biochemical, TR-FRET, uHTS. Ubiquitin-conjugating enzyme E2 N (Homo sapiens), P61088. actives 0.47% (n = 330,000). inhibition, % at 20 µM; in the data active = inhibition above about 45%, passing the limit was not always enough
# Target sequence (P61088 whole entry, looked up): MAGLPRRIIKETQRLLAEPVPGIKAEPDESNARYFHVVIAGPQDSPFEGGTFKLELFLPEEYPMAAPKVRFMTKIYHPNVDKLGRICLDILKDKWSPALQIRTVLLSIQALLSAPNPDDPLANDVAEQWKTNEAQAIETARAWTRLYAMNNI
# MEKK2mut PB1 HTS = MEK5 binding signal on mutant MEKK2 PB1, primary screen, biochemical, multiplex bead flow cytometry, Alexa488-MEK5; Alexa488-MEK5 binding to MEKK2 mutant; percent response, % at 10 µM; actives 0.35% (n = 290,000); in the data active = percent response above about 24%, passing the limit was not always enough
# MEKK3 PB1 HTS = modulators of MEKK3-MEK5 PB1 binding, primary screen, biochemical, wildtype MEKK3, multiplex bead flow cytometry, Alexa488-MEK5. Mitogen-activated protein kinase kinase kinase 3 (Homo sapiens), Q99759. binding response (% of control), % at 10 µM. AID 1529, 2009. actives 1.4% (n = 290,000). bead-based flow cytometry, Alexa488-MEK5 binding to MEKK3; actives lie on both sides; 0 = blocked by unlabeled MEK5, 100 = vehicle;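 active = binding response more than 3 SD above or below the average of its plate-row segment, actives on both sides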;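 note: Alexa488 bead fluorescence after subtracting the streptavidin-only scavenger bead signal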
# MEKK2wt PB1 HTS = modulators of MEK5 binding to wildtype MEKK2, primary screen, biochemical, multiplex bead flow cytometry, Alexa488-MEK5; Mitogen-activated protein kinase kinase kinase 2 (Homo sapiens), Q9Y2U5; Alexa488-MEK5 binding to MEKK2 WT; actives lie on both sides; binding response (% of control), % at 10 µM; actives 1.1% (n = 290,000); AID 1531, 2009; in the data active = binding response below about 67% or above about 130%
# MEKK2wt confirm = modulators of MEK5 binding to wildtype MEKK2, confirmation, biochemical, single concentration, multiplex bead flow cytometry | AID 1892, 2009 | shares compounds with MEKK3 PB1 HTS | actives 2.4% (n = 5,900) | binding response (% of control), % at 10 µM | Alexa488-MEK5 binding to MEKK2 WT; actives lie on both sides; in the data active = binding response below about 16% or above about 210%; inactive = in between
# MEKK2mut confirm = mutant MEKK2 PB1-MEK5 binding signal retest – biochemical, single concentration, multiplex bead flow cytometry, confirmation; actives 2% (n = 5,900); shares compounds with MEKK3 PB1 HTS; Alexa488-MEK5 binding to MEKK2 mutant; percent response, % at 10 µM; in the data active = percent response mostly above about 71%, no sharp cut-off; inactive = mostly below about 38%;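 note: higher means compound restores mutant binding toward wildtype level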
# MEKK3 confirm = MEKK3 wild-type PB1 binding to MEK5, inhibitors, confirmation, biochemical, bead multiplex flow cytometry, single concentration, wildtype; actives 1.8% (n = 5,900); binding response (% of control), % at 10 µM; shares compounds with MEKK3 PB1 HTS; Alexa488-MEK5 binding to MEKK3; stronger effect = lower value;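 active = binding response below 72% of control, or above a set upper limit, though filed actives all read lower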;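 note: 100% = DMSO only wells and 0% = binding blocked by excess unlabeled MEK5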
# The depositor's hits bear a star; ? = inconclusive; · = no result given; ! = not confirmed by another sample; [ ] = dose if it differs, or a comment. In the library only some 2.9% were active in any assay of this set; here they are far more common.
SMILES,Apaf1 inhib,UBC13 inh,MEKK2mut PB1 HTS,MEKK3 PB1 HTS,MEKK2wt PB1 HTS,MEKK2wt confirm,MEKK2mut confirm,MEKK3 confirm
Cc1cccc(N=C2Sc3nc4c(C)c(C)ccc4cc3CN2CCN2CCOCC2)c1,13,5,24*,113,144*,136,17,108
CCCCNC(=S)N/N=C1\C(=O)c2cccc3cccc1c23,5,-4,-5,71*[inhibitor],74,97,-3,97
O=C(C[n+]1cc(-c2ccc(Cl)cc2)n2c1CCC2)N1c2ccccc2Sc2ccccc21,10,8,29,100,157*,146,19,103
O=C(COc1ccc([N+](=O)[O-])cc1Cl)NCCN1C(=O)CSC1=O,-6,-9,·,·,·,·,·,·
COC(=O)c1[nH]c2cc(C)ccc2c1NC(=O)CN1CCN(c2ccccc2OC)CC1,14,1,9,100,97,·,·,·
CC(=O)Nc1ccc(S(=O)(=O)N(Cc2ccccc2)C(C)C)cc1,13,-8,-18,1.0*[inhibitor],1.0*[inhibitor],92,-7,99
COc1ccccc1N1C(=O)CC(Sc2ccccc2N)C1=O (stereo not given),7,1,5,99,104,·,·,·
Cc1ccc(NC(=O)Cn2nc(-c3ccccc3Cl)ccc2=O)c(Br)c1,4,-3,-13,72,67,·,·,·
CCCNS(=O)(=O)c1cc(CN2C(=O)c3cccnc3C2=O)ccc1OC,-2,3,0,103,101,·,·,·
Cc1c(CN2CCC(CO)(Cc3cccc(C(F)(F)F)c3)CC2)c2ccccc2n1C,2,30,44,108,165*,137,11,99
COC(=O)/C=C1\C(=O)N(c2nc3ccc(OC)cc3s2)C(=S)N1c1ccc(F)cc1,-2,-24,·,·,·,·,·,·
c1ccc(COC(CN2CCCCCC2)CN2CCCCCC2)cc1,-9,16,-3,102,105,·,·,·
O=C(CSc1nnc2ccc(-c3ccccn3)nn12)Nc1ccccc1F,-3,10,·,·,·,·,·,·
CCN(C(=O)COC(=O)c1cc(-c2ccc3cc(OC)ccc3c2)nc2ccccc12)C1CCS(=O)(=O)C1 (stereo not given),-3,?,-2,98,95,·,·,·
CCN(CC)CCOC(=O)c1cccc(OC)c1,5,-1,-3,92,93,·,·,·
CCCC(C)NC(=O)COc1ccc(Sc2ccc(OCC(=O)NC(C)CCC)cc2)cc1 (stereo not given),12,8,0,137*,104,100,-3,96
CC(C)OC(=O)c1cc(NC(=S)Nc2ccc([N+](=O)[O-])cc2)cc(C(=O)OC(C)C)c1,-2,-15,40*,82,169*,147,18,104
O=C(CCS(=O)(=O)CCN1CCOCC1)NCNC(=O)CCS(=O)(=O)CCN1CCOCC1,0,4,-2,102,100,·,·,·
O=c1ccc2cc(S(=O)(=O)NCc3ccccc3)ccc2[nH]1,-2,-16,0,100,97,·,·,·
O=C(O)CCC(=O)N1N=C(c2c(-c3ccccc3)c3cc(Cl)ccc3[nH]c2=O)CC1c1cccs1 (stereo not given),16,-4,1,134*,105,102,-3,101
O=C(NCCc1c[nH]c2ccccc12)C(=O)NCC(c1ccco1)N1CCN(c2ccc(F)cc2)CC1 (stereo not given),9,6,0,129*,107,96,-6,102
COCC(=O)Nc1nnc(-c2ccc(C(C)(C)C)cc2)s1,5,4,6,144*,118,102,-14,98
Clc1ccc(OCCOCCOc2cccc3cccnc23)c(Br)c1,31,-1,1,137*,109,111,16,114
COc1c2occc2c(OC(C)=O)c2c(=O)cc(C)oc12,1,11,49*,80*[inhibitor],79,98,-5,100
O=C(OCC(=O)N1CCCCC1)c1cc(NS(=O)(=O)c2ccc(Cl)c([N+](=O)[O-])c2)ccc1O,9,-6,18,99,112,·,·,·
SMILES,Apaf1 inhib,UBC13 inh,MEKK2mut PB1 HTS,MEKK3 PB1 HTS,MEKK2wt PB1 HTS,MEKK2wt confirm,MEKK2mut confirm,MEKK3 confirm
CCOc1cc(N2CCOCC2)c(OCC)cc1NC(=O)C1CCCC1,1,-4,0,102,98,·,·,·
Cc1cc(C(=O)Nc2ccc(F)c(Cl)c2)on1,5,-3,4,98,101,·,·,·
CN1CCN(CCCNC(=O)c2cc3c(-c4ccc(Cl)cc4)nn(C)c3s2)CC1,43*,46*,17,108,180*,150,25,103
Cc1ncc(CO)c(/C=N/NC(=O)c2ccccc2Br)c1O,-10,7,2,99,5.0*[inhibitor],101,2,105
COc1ccc2c(C)c(C)c(=O)oc2c1OC,-10,12,-26,2.0*[inhibitor],0.0*[inhibitor],104,-1,101
CCOc1ccccc1CNC(=O)C1CCN(c2nc3ccccc3o2)CC1,-11,17,·,·,·,·,·,·
O=C(NCCc1ccccc1)C(=O)NCC1OCCCN1S(=O)(=O)c1cccs1 (stereo not given),13,4,-1,94,92,·,·,·
c1cncc(Nc2nc(-c3ccncc3)cs2)c1,-8,14,8,96,101,·,·,·
COc1ccc(S(=O)(=O)N2CCOC2CNC(=O)C(=O)NCCN2CCOCC2)cc1C (stereo not given),1,5,5,98,103,·,·,·
COc1ccccc1N1CCN(CC(O)COc2cccc3ccccc23)CC1 (stereo not given),16,25,1,75*![inhibitor],95,119,14,106
C/C(=N/NC(=O)c1ccc(O)cc1)c1cccc([N+](=O)[O-])c1,7,-4,4,103,108,·,·,·

# Bioassay records deposited in PubChem by several laboratories.
